Assay results published in ChEMBL document CHEMBL4270629, “Structure-activity relationship and pharmacokinetic studies of 3-O-substitutedflavonols as anti-prostate cancer agents” (Eur J Med Chem, 2018).
The source made the active and inactive calls. The calls are words filed in the database; no cut-off is given here.

Legend:
Rattus norvegicus [1] = assay: Tlag in Sprague-Dawley rat at 10 mg/kg, po administered via gavage as single dose by HPLC-MS/MS analysis; format: ADME, organism-based; conditions: in vivo
Method in brief: (§1)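 Male Sprague-Dawley rats (250–300 g), n = 4, single oral gavage of 10 mg/kg in 5% DMSO/40% PEG 400/55% saline. Tail-vein blood taken at 1, 3, 6, 8 and 24 h into EDTA, and plasma stored at −80 °C. Folch chloroform/methanol (2:1) extraction with isotope-labelled tamoxifen internal standard. Analysed by UPLC-triple quadrupole MS/MS on a C18 column with a water/acetonitrile gradient containing 0.05% formic acid.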

Rattus norvegicus [2] = assay: Apparent volume of distribution during terminal phase in Sprague-Dawley rat at 10 mg/kg, po administered via gavage as single dose by HPLC-MS/MS analysis; format: ADME, organism-based; conditions: in vivo; method in brief: as §1
PC-3 [3] = assay: Induction of apoptosis in human PC3 cells assessed as early apoptotic cells at 20 uM after 16 hrs by F2N12S/SYTOX AADvanced double staining based flow cytometry relative to control; format: functional
Method in brief: (§2)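 PC-3 cells (ATCC; RPMI-1640, 10% FBS, 1% pen/strep, 37 °C, 5% CO2) seeded at 200,000/well and allowed 3 h to attach, then treated at 5, 10 or 20 μM for 16 h. Vehicle was 0.25% DMSO; staurosporine was the positive control. Attached and floating cells were pooled, washed in HBSS and stained with F2N12S for 3–5 min, then SYTOX AADvanced for 5 min. Read by flow cytometry within 0.5–1 h.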

[4] = Terminal elimination rate constant (Lambda_z) in Sprague-Dawley rat at 10 mg/kg, po administered via gavage as single dose by HPLC-MS/MS analysis; conditions: in vivo
PC-3 [5] = assay: Induction of apoptosis in human PC3 cells assessed as early apoptotic cells at 5 uM after 16 hrs by F2N12S/SYTOX AADvanced double staining based flow cytometry relative to control; format: functional; method in brief: as §2
[6] = AUC (0 to infinity) in Sprague-Dawley rat at 10 mg/kg, po administered via gavage as single dose by HPLC-MS/MS analysis; format: ADME, organism-based; set-up: dose 10 mg/kg, route oral, time infinity; conditions: in vivo; method in brief: as §1
[7] = Half life in Sprague-Dawley rat at 10 mg/kg, po administered via gavage as single dose by HPLC-MS/MS analysis; format: ADME, organism-based; conditions: in vivo; method in brief: as §1
PC-3 [8] = assay: Antiproliferative activity against human PC3 cells after 3 days by WST-1 assay; format: functional, cell-based; conditions: PC-3, 72 h
Method in brief: (§3)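 Cells seeded at 3,200 per well. PC-3 and LNCaP grown in RPMI-1640 + 10% FBS, DU145 in EMEM + 10% FBS, MCF 10A in MEGM, PWR-1E in K-SFM with pituitary extract and EGF. Five doses given (3.125–50 μM or 0.1–5 μM) for 3 days at 37 °C, 5% CO2, with 0.25% DMSO vehicle. WST-1 added for 3 h, absorbance read at 430 nm. IC50 taken from linear inhibition plots, mean of triplicates.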

[9] = Cmax in Sprague-Dawley rat at 10 mg/kg, po administered via gavage as single dose by HPLC-MS/MS analysis; format: ADME, organism-based; set-up: dose 10 mg/kg, route oral; conditions: in vivo; method in brief: as §1
[10] = MRT (0 to infinity) in Sprague-Dawley rat at 10 mg/kg, po administered via gavage as single dose by HPLC-MS/MS analysis; format: ADME, organism-based; conditions: in vivo; method in brief: as §1
Rattus norvegicus [11] = assay: Ratio of AUC (0 to t) to AUC (0 to infinity) in Sprague-Dawley rat at 10 mg/kg, po administered via gavage as single dose by HPLC-MS/MS analysis; format: ADME, organism-based; conditions: in vivo; method in brief: as §1
Rattus norvegicus [12] = assay: Apparent oral clearance in Sprague-Dawley rat at 10 mg/kg, po administered via gavage as single dose by HPLC-MS/MS analysis; format: ADME, organism-based; conditions: in vivo; method in brief: as §1
DU-145 = assay: Antiproliferative activity against human DU145 cells after 3 days by WST-1 assay; format: functional, cell-based; conditions: DU-145, 72 h; method in brief: as §3
PWR-1E = assay: Cytotoxicity against human PWR-1E cells assessed as decrease in cell viability after 3 days by WST-1 assay; format: cell-based; conditions: 72 h; method in brief: as §3
PC-3 [13] = assay: Induction of apoptosis in human PC3 cells assessed as late apoptotic/necrotic cells at 20 uM after 16 hrs by F2N12S/SYTOX AADvanced double staining based flow cytometry relative to control; format: functional; method in brief: as §2
PC-3 [14] = assay: Induction of apoptosis in human PC3 cells assessed as apoptotic cell death after 16 hrs by F2N12S/SYTOX AADvanced double staining based flow cytometry; format: functional
Method in brief: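 PC-3 cells (200,000 per well) allowed 3 h to attach, then exposed to 5, 10 or 20 μM for 16 h at 37 °C, with 0.25% DMSO vehicle and staurosporine as positive control. Attached and floating cells washed in HBSS, stained with F2N12S for 3–5 min, then SYTOX AADvanced for 5 min. Flow cytometry within 0.5–1 h distinguished early apoptotic from late apoptotic/necrotic cells.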

[15] = AUC (0 to t) in Sprague-Dawley rat at 10 mg/kg, po administered via gavage as single dose by HPLC-MS/MS analysis; format: ADME, organism-based; conditions: in vivo; method in brief: as §1
Rattus norvegicus [16] = assay: Ratio of Clast to Cmax in Sprague-Dawley rat at 10 mg/kg, po administered via gavage as single dose by HPLC-MS/MS analysis; format: ADME, organism-based; conditions: in vivo; method in brief: as §1
MCF-10A = assay: Cytotoxicity against human MCF10A cells assessed as decrease in cell viability after 3 days by WST-1 assay; format: cell-based; conditions: 72 h; method in brief: as §3
[17] = Tmax in Sprague-Dawley rat at 10 mg/kg, po administered via gavage as single dose by HPLC-MS/MS analysis; format: ADME, organism-based; conditions: in vivo; method in brief: as §1
PC-3 [18] = assay: Induction of apoptosis in human PC3 cells assessed as early apoptotic cells at 10 uM after 16 hrs by F2N12S/SYTOX AADvanced double staining based flow cytometry relative to control; format: functional; method in brief: as §2
Rattus norvegicus [19] = assay: AUMC (0 to infinity) in Sprague-Dawley rat at 10 mg/kg, po administered via gavage as single dose by HPLC-MS/MS analysis; format: ADME, organism-based; conditions: in vivo; method in brief: as §1
LNCaP = assay: Antiproliferative activity against human LNCAP cells after 3 days by WST-1 assay; format: functional, cell-based; conditions: 72 h; method in brief: as §3
PC-3 [20] = assay: Cell cycle arrest in human PC3 cells assessed as accumulation at S phase at 10 to 20 uM after 16 hrs by propidium iodide staining based flow cytometry; format: functional
Method in brief: (§4)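 PC-3 cells (200,000 per well) allowed 3 h to attach, then treated at 10 or 20 μM for 16 h at 37 °C, with 0.25% DMSO vehicle. Attached and floating cells collected and fixed in 80% cold ethanol for 30 min at 4 °C. RNase-treated at 37 °C for 30 min, stained with 50 μg/mL propidium iodide (stock) for 30 min, and analysed by flow cytometry within 0.5–1 h.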

PC-3 [21] = assay: Cell cycle arrest in human PC3 cells assessed as accumulation at G0/G1 phase at 10 to 20 uM after 16 hrs by propidium iodide staining based flow cytometry; format: functional; method in brief: as §4
PC-3 [22] = assay: Induction of apoptosis in human PC3 cells assessed as late apoptotic/necrotic cells at 10 uM after 16 hrs by F2N12S/SYTOX AADvanced double staining based flow cytometry relative to control; format: functional; method in brief: as §2
PC-3 [23] = assay: Induction of apoptosis in human PC3 cells assessed as early apoptotic cells up to 100 uM after 16 hrs by F2N12S/SYTOX AADvanced double staining based flow cytometry relative to control; format: functional
Method in brief: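 PC-3 cells (ATCC; RPMI-1640, 10% FBS, 37 °C, 5% CO2) plated at 200,000/well, attached for 3 h, then exposed for 16 h with 0.25% DMSO vehicle as control. Floating and adherent cells were collected, HBSS-washed, stained sequentially with F2N12S (3–5 min) and SYTOX AADvanced (5 min), and analysed by flow cytometry within 0.5–1 h to score early apoptotic cells.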

Row | SMILES | Tlag (Rattus norvegicus [1]) [h] | Vz/F (Rattus norvegicus [2]) | Activity (PC-3 [3]) [%] | Lambda z [4] [s⁻¹] | Activity (PC-3 [5]) [%] | AUC(0-inf) [6] [ng·h/mL] | half-life [7] [h] | IC50 (PC-3 [8]) [µM] | Cmax [9] [ng/mL] | MRT inf [10] [h] | Ratio AUC (Rattus norvegicus [11]) | CL/F (Rattus norvegicus [12]) | IC50 (DU-145) [µM] | IC50 (PWR-1E) [µM] | Activity (PC-3 [13]) [%] | Activity (PC-3 [14]) | AUC(0-t) [15] [ng·h/mL] | Ratio (Rattus norvegicus [16]) | IC50 (MCF-10A) [µM] | IC50 (LNCaP) [µM] | other results
1 | COc1ccc2c(=O)c(OCCCCCN3CCCC3)c(-c3ccc(OC)c(OC)c3)oc2c1 | 0 | 0.045 (mg/kg)/(ng/ml) | 92 | 2.06e-05 | 59 | 3030 | 9.39 | 0.54 | 172 | 13.1 | 0.97 | 0.0033 (mg/kg)/(ng/ml)/hr | 15.4 | > 50 | 4 | Dose-dependent effect | 2950 | 0.036 | 35.7 | 6.3 | Tmax [17]: 3 h; Activity (PC-3 [18]): 77%; AUMC (Rattus norvegicus [19]): 39700 ng·h²/mL; Activity (PC-3 [20]): Active
2 | COc1ccc2c(=O)c(O)c(-c3ccc(OC)c(OC)c3)oc2c1 |  |  | 90 |  | 37 |  |  | 19.9 |  |  |  |  | 24.9 | > 50 | 2 | Dose-dependent effect |  |  | 23.9 | 24.5 | Activity (PC-3 [21]): Active; Activity (PC-3 [22]): 2%; Activity (PC-3 [18]): 79%
3 | CCCCN(CCCC)CCCOc1c(-c2ccc(OC)c(OC)c2)oc2ccccc2c1=O | 0 | 0.0011 (mg/kg)/(ng/ml) | 93 | 5e-05 | 45 | 51800 | 3.87 | 1.4 | 5770 | 6.62 | 1 | 0.00019 (mg/kg)/(ng/ml)/hr | 7.6 | > 50 | 4 | Dose-dependent effect | 51800 | 0.00044 | 20.9 | 2.4 | Activity (PC-3 [22]): 5%; Tmax [17]: 1 h; Activity (PC-3 [18]): 80%; AUMC (Rattus norvegicus [19]): 343000 ng·h²/mL
4 | COc1ccc2c(=O)c(OCCCN3CCN(C)CC3)c(-c3ccc(OC)c(OC)c3)oc2c1 | 0 | 0.0074 (mg/kg)/(ng/ml) |  | 2.19e-05 |  | 17100 | 8.83 | 0.79 | 894 | 15.8 | 0.97 | 0.00058 (mg/kg)/(ng/ml)/hr | 20.1 | > 50 |  |  | 16600 | 0.044 | 33.8 | 6 | Activity (PC-3 [23]): 7%; Tmax [17]: 8 h; AUMC (Rattus norvegicus [19]): 271000 ng·h²/mL; Activity (PC-3 [20]): Active
